Assay results reported in ChEMBL document CHEMBL2010643 (Bioorg Med Chem Lett, 2012).
Activity calls are given as the source filed them. No cut-off for these calls is given here.

Columns and labels:
[1] = molecular target: Tyrosine-protein kinase CSK (Homo sapiens) (UniProt P41240); experiment: Inhibition of CSK assessed as residual activity at 10 uM relative to control
[2] = molecular target: Eukaryotic elongation factor 2 kinase (Homo sapiens) (UniProt O00418); experiment: Inhibition of EF2K assessed as residual activity at 10 uM relative to control
[3] = molecular target: Glycogen synthase kinase-3 beta (Homo sapiens) (UniProt P49841); experiment: Inhibition of GSK3b assessed as residual activity at 10 uM relative to control
[4] = molecular target: Insulin receptor-related protein (Homo sapiens) (UniProt P14616); experiment: Inhibition of IRR assessed as residual activity at 10 uM relative to control
[5] = molecular target: Mitogen-activated protein kinase 14 (Homo sapiens) (UniProt Q16539); experiment: Inhibition of p38alpha MAPK assessed as residual activity at 10 uM relative to control
Procedure, shortened: (§1)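 Radioactivity-based enzymatic kinase assays run across a 124-kinase profiling panel (Dundee), reporting the remaining kinase activity relative to a control.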

[6] = molecular target: Mitogen-activated protein kinase 13 (Homo sapiens) (UniProt O15264); experiment: Inhibition of p38delta MAPK assessed as residual activity at 10 uM relative to control; procedure, shortened: as §1
Sequence of Mitogen-activated protein kinase 13 (Homo sapiens) (O15264 whole entry): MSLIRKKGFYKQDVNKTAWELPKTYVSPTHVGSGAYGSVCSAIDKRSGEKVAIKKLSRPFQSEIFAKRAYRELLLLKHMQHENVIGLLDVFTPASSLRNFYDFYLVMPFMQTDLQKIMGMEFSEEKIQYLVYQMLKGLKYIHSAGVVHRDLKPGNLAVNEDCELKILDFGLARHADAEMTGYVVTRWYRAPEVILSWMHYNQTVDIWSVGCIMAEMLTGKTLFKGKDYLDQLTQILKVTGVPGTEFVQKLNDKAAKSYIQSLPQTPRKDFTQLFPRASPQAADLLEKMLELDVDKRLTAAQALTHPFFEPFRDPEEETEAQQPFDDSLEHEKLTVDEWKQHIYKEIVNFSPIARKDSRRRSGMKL

[7] = molecular target: Serine/threonine-protein kinase PAK 4 (Homo sapiens) (UniProt O96013); experiment: Inhibition of PAK4 assessed as residual activity at 10 uM relative to control
Sequence of Serine/threonine-protein kinase PAK 4 (Homo sapiens) (O96013 whole entry, looked up): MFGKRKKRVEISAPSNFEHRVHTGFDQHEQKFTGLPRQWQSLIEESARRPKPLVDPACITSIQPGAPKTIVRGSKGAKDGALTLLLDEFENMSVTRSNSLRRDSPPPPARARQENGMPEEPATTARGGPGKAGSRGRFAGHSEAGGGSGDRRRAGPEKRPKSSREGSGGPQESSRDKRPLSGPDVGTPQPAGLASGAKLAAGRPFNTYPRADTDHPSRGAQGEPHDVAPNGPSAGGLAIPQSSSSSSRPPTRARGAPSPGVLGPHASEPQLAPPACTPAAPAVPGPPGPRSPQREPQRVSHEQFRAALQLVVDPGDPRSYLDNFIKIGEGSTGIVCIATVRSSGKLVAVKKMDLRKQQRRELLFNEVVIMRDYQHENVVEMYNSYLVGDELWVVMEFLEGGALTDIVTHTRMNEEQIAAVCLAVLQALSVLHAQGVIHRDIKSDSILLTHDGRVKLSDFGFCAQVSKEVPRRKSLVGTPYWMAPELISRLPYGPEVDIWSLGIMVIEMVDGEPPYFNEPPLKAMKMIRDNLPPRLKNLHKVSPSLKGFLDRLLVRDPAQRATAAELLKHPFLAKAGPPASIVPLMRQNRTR

[8] = molecular target: Serine/threonine-protein kinase PAK 5 (Homo sapiens) (UniProt Q9P286); experiment: Inhibition of PAK5 assessed as residual activity at 10 uM relative to control
[9] = molecular target: Serine/threonine-protein kinase pim-2 (Homo sapiens) (UniProt Q9P1W9); experiment: Inhibition of PIM2 assessed as residual activity at 10 uM relative to control
Sequence of Serine/threonine-protein kinase pim-2 (Homo sapiens) (Q9P1W9 whole entry, looked up): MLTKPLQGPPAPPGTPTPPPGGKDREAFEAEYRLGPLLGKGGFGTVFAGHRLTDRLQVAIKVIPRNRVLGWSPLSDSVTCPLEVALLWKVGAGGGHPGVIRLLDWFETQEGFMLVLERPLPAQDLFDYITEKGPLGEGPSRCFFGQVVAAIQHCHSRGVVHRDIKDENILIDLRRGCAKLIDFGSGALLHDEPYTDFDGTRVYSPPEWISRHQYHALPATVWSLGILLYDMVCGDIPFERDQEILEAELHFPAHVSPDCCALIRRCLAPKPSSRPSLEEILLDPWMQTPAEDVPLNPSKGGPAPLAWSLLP

[10] = molecular target: Serine/threonine-protein kinase pim-3 (Homo sapiens) (UniProt Q86V86); experiment: Inhibition of PIM3 assessed as residual activity at 10 uM relative to control
[11] = molecular target: Leucine-rich repeat serine/threonine-protein kinase 2 (Homo sapiens, UniProt Q5S007); experiment: Inhibition of wild-type LRRK2 phosphorylation at Ser910 expressed in HEK293 cells at 0.1 to 0.3 uM after 90 mins by immunoblot analysis; format: cell-based
Procedure, shortened: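 HEK293 cells stably expressing wild-type GFP-LRRK2 exposed to DMSO or increasing inhibitor concentrations for 90 min. Lysates immunoblotted for LRRK2 phosphorylated at Ser910 and Ser935 and for total LRRK2.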

[12] = molecular target: Leucine-rich repeat serine/threonine-protein kinase 2 (Mus musculus) (UniProt Q5S006); experiment: Inhibition of wild type LRRK2 phosphorylation at Ser935 in mouse 3T3 cells after 90 mins by Western blot analysis; format: cell-based
Procedure, shortened: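 Mouse Swiss 3T3 cells treated with DMSO or increasing inhibitor concentrations for 90 min. Endogenous LRRK2 in lysates immunoblotted with purified phospho-specific antibodies to Ser910 and Ser935 and with a total LRRK2 antibody. Blots done in duplicate, representative of at least two independent experiments.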

[13] = system: Plasma; experiment: AUClast in Swiss albino mouse plasma at 10 mg/kg, po; format: ADME, organism-based; set-up: time 0 - last, dose 10 mg/kg, route oral; details: in vivo
Procedure, shortened: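 Male Swiss Albino mice were given a single dose, either intravenous at 1 mg/kg or oral at 10 mg/kg. AUClast was measured in plasma and in brain. Half-life, plasma clearance, volume of distribution and oral bioavailability were derived from the plasma data.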

[14] = molecular target: Serine/threonine-protein kinase N2 (Homo sapiens) (UniProt Q16513); experiment: Inhibition of PRK2 assessed as residual activity at 10 uM relative to control
[15] = molecular target: Tyrosine-protein kinase ZAP-70 (Homo sapiens) (UniProt P43403); experiment: Inhibition of ZAP70 assessed as residual activity at 10 uM relative to control; procedure, shortened: as §1
[16] = molecular target: Calcium/calmodulin-dependent protein kinase kinase 2 (Homo sapiens) (UniProt Q96RR4); experiment: Inhibition of CAMKKb assessed as residual activity at 1 uM relative to control
Procedure, shortened: (§2)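 Standard radioactivity-based enzymatic assays were run across a 124-kinase panel (Dundee profiling), with compound at 1 µM. Kinase activity was expressed relative to control.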

[17] = Inhibition of CK1 assessed as residual activity at 1 uM relative to control; procedure, shortened: as §2
[18] = molecular target: Tyrosine-protein kinase CSK (Homo sapiens) (UniProt P41240); experiment: Inhibition of CSK assessed as residual activity at 1 uM relative to control; procedure, shortened: as §2
[19] = molecular target: Dual specificity tyrosine-phosphorylation-regulated kinase 2 (Homo sapiens) (UniProt Q92630); experiment: Inhibition of DYRK2 assessed as residual activity at 1 uM relative to control; procedure, shortened: as §2
Sequence of Dual specificity tyrosine-phosphorylation-regulated kinase 2 (Homo sapiens) (Q92630 whole entry): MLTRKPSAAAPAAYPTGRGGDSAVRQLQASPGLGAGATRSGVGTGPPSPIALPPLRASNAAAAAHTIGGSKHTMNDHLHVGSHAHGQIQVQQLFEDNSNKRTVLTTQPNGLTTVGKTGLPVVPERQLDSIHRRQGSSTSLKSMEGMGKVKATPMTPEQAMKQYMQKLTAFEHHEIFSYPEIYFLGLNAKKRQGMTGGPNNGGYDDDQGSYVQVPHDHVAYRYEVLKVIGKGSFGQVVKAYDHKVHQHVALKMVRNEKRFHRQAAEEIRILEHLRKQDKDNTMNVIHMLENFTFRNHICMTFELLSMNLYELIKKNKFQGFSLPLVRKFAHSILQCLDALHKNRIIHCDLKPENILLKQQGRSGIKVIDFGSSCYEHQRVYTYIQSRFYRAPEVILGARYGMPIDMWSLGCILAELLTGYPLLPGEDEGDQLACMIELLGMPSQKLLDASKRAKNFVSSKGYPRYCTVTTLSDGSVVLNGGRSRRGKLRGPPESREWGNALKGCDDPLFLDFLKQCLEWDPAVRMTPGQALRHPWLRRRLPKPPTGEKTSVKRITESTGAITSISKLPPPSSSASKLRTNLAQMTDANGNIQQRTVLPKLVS

[20] = system: Mus musculus; experiment: Inhibition of LRRK2 phosphorylation at Ser910 in C57BL/6 mouse kidney at 50 mg/kg, po administered for 8 hrs followed by 2 hrs dosing; format: functional, organism-based; set-up: dose 50 mg/kg
Procedure, shortened: (§3)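 Mice were dosed by oral gavage at 10 or 50 mg/kg. Brain, spleen and kidney were collected. Endogenous LRRK2 was resolved by SDS–PAGE and blotted with phospho-specific antibodies to Ser910 and Ser935 and with an antibody to total LRRK2.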

[21] = system: Mus musculus; experiment: Inhibition of LRRK2 phosphorylation at Ser935 in C57BL/6 mouse spleen at 50 mg/kg, po administered for 8 hrs followed by 2 hrs dosing; format: functional, organism-based; set-up: dose 50 mg/kg; procedure, shortened: as §3
[22] = molecular target: Tyrosine-protein kinase BTK (Homo sapiens) (UniProt Q06187); experiment: Inhibition of BTK assessed as residual activity at 10 uM relative to control
[23] = molecular target: Ephrin type-A receptor 2 (Homo sapiens) (UniProt P29317); experiment: Inhibition of EPH-A2 assessed as residual activity at 1 uM relative to control; procedure, shortened: as §2
Sequence of Ephrin type-A receptor 2 (Homo sapiens) (P29317 whole entry): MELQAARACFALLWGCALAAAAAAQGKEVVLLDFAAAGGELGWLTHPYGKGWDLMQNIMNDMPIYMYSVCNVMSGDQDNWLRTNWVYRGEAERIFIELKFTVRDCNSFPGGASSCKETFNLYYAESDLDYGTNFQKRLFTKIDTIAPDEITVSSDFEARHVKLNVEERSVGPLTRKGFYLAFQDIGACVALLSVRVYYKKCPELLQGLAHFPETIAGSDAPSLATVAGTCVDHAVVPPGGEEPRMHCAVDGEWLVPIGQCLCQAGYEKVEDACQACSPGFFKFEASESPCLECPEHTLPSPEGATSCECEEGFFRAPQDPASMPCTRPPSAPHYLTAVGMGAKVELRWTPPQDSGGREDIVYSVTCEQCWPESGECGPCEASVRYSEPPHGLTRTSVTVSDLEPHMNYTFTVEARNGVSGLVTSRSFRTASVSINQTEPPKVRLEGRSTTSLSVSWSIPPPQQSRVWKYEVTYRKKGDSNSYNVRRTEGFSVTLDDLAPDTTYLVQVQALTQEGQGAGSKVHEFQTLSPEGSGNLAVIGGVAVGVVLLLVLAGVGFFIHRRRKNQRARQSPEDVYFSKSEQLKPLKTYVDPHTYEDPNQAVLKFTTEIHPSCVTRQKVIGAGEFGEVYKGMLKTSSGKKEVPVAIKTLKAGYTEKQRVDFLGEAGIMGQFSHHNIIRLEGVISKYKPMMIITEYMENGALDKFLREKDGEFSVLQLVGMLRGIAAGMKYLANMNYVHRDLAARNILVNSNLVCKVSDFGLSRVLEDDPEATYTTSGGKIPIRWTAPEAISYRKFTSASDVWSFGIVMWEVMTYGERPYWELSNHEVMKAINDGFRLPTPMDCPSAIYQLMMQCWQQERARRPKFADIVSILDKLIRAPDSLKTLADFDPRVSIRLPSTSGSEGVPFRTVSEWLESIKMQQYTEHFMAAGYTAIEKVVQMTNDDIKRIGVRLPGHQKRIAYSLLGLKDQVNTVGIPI

[24] = molecular target: Ephrin type-B receptor 1 (Homo sapiens) (UniProt P54762); experiment: Inhibition of EPH-B1 assessed as residual activity at 1 uM relative to control; procedure, shortened: as §2
Sequence of Ephrin type-B receptor 1 (Homo sapiens) (P54762 whole entry): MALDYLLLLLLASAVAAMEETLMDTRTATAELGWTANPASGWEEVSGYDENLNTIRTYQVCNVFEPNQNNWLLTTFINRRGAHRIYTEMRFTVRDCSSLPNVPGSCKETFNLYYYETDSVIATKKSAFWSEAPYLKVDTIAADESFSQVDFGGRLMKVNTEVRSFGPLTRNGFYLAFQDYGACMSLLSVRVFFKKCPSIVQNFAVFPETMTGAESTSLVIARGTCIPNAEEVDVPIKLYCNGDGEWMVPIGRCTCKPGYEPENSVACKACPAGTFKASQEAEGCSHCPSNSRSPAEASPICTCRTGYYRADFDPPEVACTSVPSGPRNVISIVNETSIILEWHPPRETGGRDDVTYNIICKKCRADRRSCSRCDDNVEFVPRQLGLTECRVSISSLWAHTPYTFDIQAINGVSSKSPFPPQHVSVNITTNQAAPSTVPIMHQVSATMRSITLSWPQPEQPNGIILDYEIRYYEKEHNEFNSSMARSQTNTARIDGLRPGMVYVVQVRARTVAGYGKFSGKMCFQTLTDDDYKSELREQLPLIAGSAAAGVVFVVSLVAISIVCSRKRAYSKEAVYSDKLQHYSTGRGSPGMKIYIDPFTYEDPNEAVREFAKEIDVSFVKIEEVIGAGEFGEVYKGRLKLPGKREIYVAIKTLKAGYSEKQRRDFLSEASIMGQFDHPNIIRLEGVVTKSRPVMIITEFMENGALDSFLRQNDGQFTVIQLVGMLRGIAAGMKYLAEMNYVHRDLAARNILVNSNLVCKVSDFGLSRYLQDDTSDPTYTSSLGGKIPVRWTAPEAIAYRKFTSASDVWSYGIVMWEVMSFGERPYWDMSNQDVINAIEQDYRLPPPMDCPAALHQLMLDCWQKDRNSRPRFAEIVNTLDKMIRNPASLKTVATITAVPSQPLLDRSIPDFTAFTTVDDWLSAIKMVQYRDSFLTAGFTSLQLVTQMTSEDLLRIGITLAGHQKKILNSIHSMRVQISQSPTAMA

[25] = molecular target: Inhibitor of nuclear factor kappa-B kinase subunit beta (Homo sapiens) (UniProt O14920); experiment: Inhibition of IKKbeta assessed as residual activity at 1 uM relative to control
Sequence of Inhibitor of nuclear factor kappa-B kinase subunit beta (Homo sapiens) (O14920 whole entry): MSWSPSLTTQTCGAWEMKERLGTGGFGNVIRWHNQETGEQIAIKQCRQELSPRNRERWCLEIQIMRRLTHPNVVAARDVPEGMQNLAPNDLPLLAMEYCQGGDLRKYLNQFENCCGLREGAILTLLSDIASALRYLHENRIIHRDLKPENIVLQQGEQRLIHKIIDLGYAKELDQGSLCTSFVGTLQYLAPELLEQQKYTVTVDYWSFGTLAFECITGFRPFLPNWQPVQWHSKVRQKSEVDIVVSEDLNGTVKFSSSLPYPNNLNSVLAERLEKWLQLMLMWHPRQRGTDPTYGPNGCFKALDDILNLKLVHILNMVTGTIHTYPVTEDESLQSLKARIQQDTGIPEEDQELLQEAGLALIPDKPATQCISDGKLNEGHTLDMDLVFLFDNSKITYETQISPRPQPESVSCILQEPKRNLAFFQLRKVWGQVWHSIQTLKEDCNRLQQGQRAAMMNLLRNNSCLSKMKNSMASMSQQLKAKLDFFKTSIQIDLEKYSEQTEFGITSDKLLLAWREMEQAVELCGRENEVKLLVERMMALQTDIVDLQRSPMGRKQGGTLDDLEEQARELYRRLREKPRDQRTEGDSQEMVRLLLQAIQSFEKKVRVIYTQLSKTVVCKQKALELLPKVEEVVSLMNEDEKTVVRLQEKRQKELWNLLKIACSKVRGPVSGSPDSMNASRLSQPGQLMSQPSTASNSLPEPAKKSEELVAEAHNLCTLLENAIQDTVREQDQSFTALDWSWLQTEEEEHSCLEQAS

[26] = molecular target: Serine/threonine-protein kinase STK11 (Homo sapiens) (UniProt Q15831); experiment: Inhibition of LKB1 assessed as residual activity at 1 uM relative to control
[27] = molecular target: Serine/threonine-protein kinase 26 (Homo sapiens) (UniProt Q9P289); experiment: Inhibition of MST4 assessed as residual activity at 1 uM relative to control
[28] = molecular target: Mitogen-activated protein kinase 12 (Homo sapiens) (UniProt P53778); experiment: Inhibition of p38gamma MAPK assessed as residual activity at 1 uM relative to control; procedure, shortened: as §1
[29] = molecular target: Serine/threonine-protein kinase PAK 4 (Homo sapiens) (UniProt O96013); experiment: Inhibition of PAK4 assessed as residual activity at 1 uM relative to control
[30] = molecular target: RAC-alpha serine/threonine-protein kinase (Homo sapiens) (UniProt P31749); experiment: Inhibition of PKBalpha assessed as residual activity at 1 uM relative to control
[31] = molecular target: MAP kinase-activated protein kinase 5 (Homo sapiens) (UniProt Q8IW41); experiment: Inhibition of PRAK assessed as residual activity at 1 uM relative to control
[32] = molecular target: Receptor-interacting serine/threonine-protein kinase 2 (Homo sapiens) (UniProt O43353); experiment: Inhibition of RIPK2 assessed as residual activity at 1 uM relative to control

Sequence of Tyrosine-protein kinase CSK (Homo sapiens) (P41240 2-450 limits assumed): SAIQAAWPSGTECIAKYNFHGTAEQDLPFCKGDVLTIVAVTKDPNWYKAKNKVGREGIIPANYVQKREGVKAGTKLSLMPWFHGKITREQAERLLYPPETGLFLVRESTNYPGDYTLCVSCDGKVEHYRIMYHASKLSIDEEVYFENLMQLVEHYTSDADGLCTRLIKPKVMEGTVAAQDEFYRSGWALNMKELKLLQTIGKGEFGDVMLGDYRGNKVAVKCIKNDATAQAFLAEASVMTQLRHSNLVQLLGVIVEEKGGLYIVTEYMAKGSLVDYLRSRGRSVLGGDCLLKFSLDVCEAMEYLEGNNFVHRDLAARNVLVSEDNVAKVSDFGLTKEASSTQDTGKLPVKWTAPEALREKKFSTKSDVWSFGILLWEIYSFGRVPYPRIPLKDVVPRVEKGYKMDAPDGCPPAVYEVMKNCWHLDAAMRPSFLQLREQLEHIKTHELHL

Compound COc1cc(N2CCC(N3CCN(C)CC3)CC2)ccc1Nc1ncc(Cl)c(Nc2ccccc2S(=O)(=O)C(C)C)n1 [TAE-684] has an Activity [1] of 33%, an Activity [2] of 94% and an Activity [3] of 92%. The Activity [4] was 66%, the Activity [5] was 79% and the Activity [6] was 87%. For the same compound, the Activity [7] was 44%, the Activity [8] was 35% and the Activity [9] was 107%. The Activity [10] was 104%, the inhibition [11] was “Active” and the inhibition [12] was “Dose-dependent effect”. It also gave an AUClast [13] of 6374 ng·h/mL, an Activity [14] of 18% and an Activity [15] of 129%. It also gave an Activity [16] of 9%, an Activity [17] of 102% and an Activity [18] of 77%. The Activity [19] was 105%, the inhibition [20] was “Active” and the inhibition [21] was “Active”. It also gave an Activity [22] of 38%, an Activity [23] of 70% and an Activity [24] of 50%. It also gave an Activity [25] of 98%, an Activity [26] of 94% and an Activity [27] of 92%. It also gave an Activity [28] of 102%, an Activity [29] of 75% and an Activity [30] of 102%. For the same compound, the Activity [31] was 101% and the Activity [32] was 94%.
